Test results from the EternaBench riboswitch data.

Test system: MS2 coat protein
Test: apparent Kd, MS2 coat protein; higher = weaker binding; RNA-MaP array
Outline: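 Designed RNAs were produced on an Illumina sequencing chip by transcription of sequenced DNA templates. Binding to fluorescently labeled MS2 coat protein (1.5 nM to 3 μM) was measured at room temperature with or without input ligand. The apparent Kd is the median of per-cluster binding-curve fits. Designs were excluded when measured on fewer than 10 clusters.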

[1] = designed as: OFF switch for flavin mononucleotide, no ligand
[2] = ligand present: flavin mononucleotide, designed as: OFF switch for flavin mononucleotide
[3] = designed as: ON switch for flavin mononucleotide, no ligand
[4] = ligand present: flavin mononucleotide, designed as: ON switch for flavin mononucleotide
[5] = designed as: ON switch for tryptophan, no ligand
[6] = ligand present: tryptophan, designed as: ON switch for tryptophan
[7] = designed as: ON switch for theophylline, no ligand
[8] = ligand present: theophylline, designed as: ON switch for theophylline
[9] = designed as: OFF switch for theophylline, no ligand
[10] = ligand present: theophylline, designed as: OFF switch for theophylline

Sequence	apparent Kd [1] [nM]	apparent Kd [2] [nM]	apparent Kd [3] [nM]	apparent Kd [4] [nM]	other results
GAACCGUUUGAGAAGGUACACAUUCAGGUCGGUACUGGACAUGAGGAUCACCCAUGUGCCGGUGGUAAGGAUAUCAGAUGAGCU	10.5	10.4	–	–	–
AUGGAACAUGAGGAUCACCCAUGUUAGGAUAUCGGCGAAGGGAGUUUUAUACUCACUGCGAGAAGGAACGUGAC	25.2	18.7	–	–	–
CGAACAUGAGGAUCACCCAUGUGUUUCCUUGGUAGACGACAUAGAAGGGCCGUAAAUUACAGCGGGCAGGAUAUAUGACUUAAG	164	137	–	–	–
CAUUACCAUGUUAGGAUAUCCUGCGGAAUUGCCCUGGAGAAGGAACAUGAGGAUCACCCAUGUGCACAAACAAC	17.6	26.1	–	–	–
ACCCUCUAUGAGAAGGAGAGCUUCGCUAGUUAUCUAGGAUAUCACGGAGGACCACUGACACUCCGACAUGAGGAUCACCCAUGU	–	–	16.5	13.9	–
AUCACCUUCAAGAAGGUCCCAUACAUGAGGAUCACCCAUGUAAACAAAAUAAUAUGAAAUAAAAGGAAGGAUAUUGAACCAUGA	–	–	55.1	30.3	–
GACGAGUAGACGGCCGCCACUAUGCUGCGCAGCCCUAGAAACGCACAUGAGGAUCACCCAUGUCUUAGGACCGGGUCGAACUUAA	–	–	–	–	apparent Kd [5]: 78.5 nM; apparent Kd [6]: 65.7 nM
AUAACACAUGAGGAUCACCCAUGUAAGGAUACCAGUUUCUGAUUAAACCCUUGGCAGCCUAGAGAUAGUCAUGUAAUAACGGCGA	–	–	–	–	apparent Kd [7]: 11.9 nM; apparent Kd [8]: 19 nM
CAGGGAAGAUGAGGAUAUCAUAGGAGGAUAUGUCGACACAUGAGGAUCACCCAUGUCGCUUACGUUGAGAAGGCAUUGACGUGU	13.2	11.3	–	–	–
GCAAAAUACAUGAGGAUCACCCAUGUUAAGUGGGCCUGAACAAGAAGGCAGCAAAUUUUAUUUUCUGAGGAUAUUGGCAUAUAU	30.2	36.8	–	–	–
AUUGUGUAAGGAUAUUAUAGAAGAGGUAGGCAACUUCUGAAUAAGAAGGUACAUGAGGAUCACCCAUGUUCAAU	11.7	12.1	–	–	–
AUUAACUGGUAAGAUACCAGAGUCGGGAUCUACAUGAGGAUCACCCAUGUUCUAAAGUCGCUCCCUUGGCAGCUUCAAUGAGUCG	–	–	–	–	apparent Kd [7]: 35.3 nM; apparent Kd [8]: 36 nM
GAAACAUUCCCGAGUUUCUACAUGAGGAUCACCCAUGUCCCAUAGGAUAUCUCUACCAGCCGCCGAGAGAAGGAUGUAGUCACU	–	–	185	148	–
AGUGCUACGUGUAAUCAAAGAGAACCAGAUACCAGAUUAGCAUACAUCCCUUGGCAGCUGCAUACAUGAGGAUCACCCAUGUCAG	–	–	–	–	apparent Kd [9]: 37.2 nM; apparent Kd [10]: 39.1 nM
ACCAGUAAAUAGCAAUCACAUGAGGAUCACCCAUGUACUGACAAGGAUAUAGUCUAAGAAUAGUGCUAGAAGGUGUUUCCCUAA	–	–	168	101	–
AUAAAACUAAUACAUGAGGAUCACCCAUGUGAAACACAUACGAGAAGGGCGACAGUCUCAUACACGCAGGAUAUCGGCUAAACG	–	–	10.8	9.95	–
AGAUUUUGCCAAGGAUAUUCGAUGCAUCAUGACAUGAGGAUCACCCAUGUAUAACGACUUGGGCUGAAGAAGGUGGACCAAGCU	11.8	12	–	–	–
UCUGGUUGAGGAUAUACAUGAGGAUCACCCAUGUCACCUAGCAAAGUAGAGAGUAAGUGUAGAAGGCAACCUUU	15.6	18.9	–	–	–
CAUACGCCGCAGAAGGAAGGACAGACAUGAGGAUCACCCAUGUACACCGGUUUAUUGGGUGCACCUUAGGAUAUGCAAAAGAAC	–	–	268	132	–
UAGAAACUCGUAAGGAUAUCCGAAGAGAAAAUGAGGGAGAAGGUACAUGAGGAUCACCCAUGUAUGAAAUGGAC	7.64	7.98	–	–	–
GACUACCAGUAAGGAUAUGCUCUUAUAAAAGGAGCAGAAGGUACCUGUGACGCCUACGGGCGACAUGAGGAUCACCCAUGUUCU	–	–	692	386	–
GCGGAACAUGAGGAUCACCCAUGUCAGGAUAUACGCACGGAGUAGGAGGAGGCCUAUGGUAGAAGGGACAGUGA	10.8	10.2	–	–	–
GGCCUUUCGGUAAGGAUAUCCCUCCGCGCAGAUUGGGAGAAGGUACAUGAGGAUCACCCAUGUUUUAUGGCUGC	9.4	10.8	–	–	–
UUUGUAUAGCAGAAGGCGUUAUUAGGAUGGCUACGAGGAUAUGCGGUACUCUAUUAGUACAUGAGGAUCACCCAUGUGUGGGCC	–	–	214	145	–
GUAUCGGUUGAGAAGGCGGCGGAGACAUAACUUGGUCCCAACAUGAGGAUCACCCAUGUUAAAUCCGAGGAUAUCAACAAAGCC	6.84	18.9	–	–	–
UCCCAGCAAGGAUAUACAUGAAAAGGUAAAGAAGAAAAGAAACAUGAGGAUCACCCAUGUAGAAGGUGCAAGAG	15.5	18.4	–	–	–
AUCAUAAGAGUAGGAUAUCGACAUGAGGAUCACCCAUGUACCUUGGAUGACCGCUAAUGGUUUAUCGAGAAGGACUUUUCCUCC	8.2	10.2	–	–	–

Sequence	apparent Kd [1] [nM]	apparent Kd [2] [nM]	apparent Kd [3] [nM]	apparent Kd [4] [nM]	other results
AAUGUACAUGAGGAUCACCCAUGUCGUCUACUUAGAGGAUAUGAUUGGUUACCCAGCUGAUCAGAAGGCUACCGUC	–	–	14.1	11.9	–
GUGAUACAUGAGGAUCACCCAUGUUAAGGUCUUGCAGGAUAUCCAGAACUCGAGAUAGAUGGAGAAGGGCAUGCAU	–	–	12.6	9.76	–
ACCUGGCGGCAGAAGGCCCGCGAUUAACGUAAGGGAGGAUAUGCAUUGUGCGGUGGGACAUGAGGAUCACCCAUGUGCAGCCAG	672	409	–	–	–
CGGCGGGACUCACAUGAGGAUCACCCAUGUUUAAAGGGUCAAAAGGAUAUGAAAACAGCAAGUAAUCAGAAGGUUUACCUAGUG	14.5	15.8	–	–	–
CAGUAAGUAGGAUAUGUAUCAAGCUACAUGAGGAUCACCCAUGUGAACCCUAACAGCUGAACAGAAGGACUGUGUG	156	198	–	–	–
GACGAGGAACCAAAGGAUAUACACAUAAACACAUGAGGAUCACCCAUGUAUUAGAGGAUAAACAUGUAGAAGGUUGAUACGGCGUG	–	–	48.7	36.9	–
AGUACAAUAUUAGGAUAUUGACAAAACAUGAGGAUCACCCAUGUAAGGCAAGUGCAAGGGAGAGUCAAGAAGGAAAACUGAGUU	–	–	38.4	30	–
AGGUCGAAACUAGGAUAUCUUCACUAUGUCAGAAGAGAAGGAGUAGAGCAUGACAGUGAUAGUACAUGAGGAUCACCCAUGUUA	18.8	15.7	–	–	–
GAGUACUGGUUAGGGAGAAAUACAUGAGGAUCACCCAUGUCCAGAAGGAUUCAGUAAGUGCCGGAAUAGGAUAUGGAACUAAAA	–	–	246	105	–
GGAAUGUCGUAGGAUAUAUGAUCUGUAAGGUAGAUAGAAGGACGAACAUGAGGAUCACCCAUGUGGAGGAUGUU	15.5	27.5	–	–	–
CGCAAGAUCUUAGGAUAUCUGUGAGCCAAGACUAGAGAAGGAAGGAGGCUGUGCAACAUGAGGAUCACCCAUGUAUCCCGUGCA	39.7	35.4	–	–	–
GUAAGACAUGAGGAUCACCCAUGUGUCGAUACCAGCCCUGCCUCUGGCCCUUGGCAGCGACUCGCACACCUCGCACUGCACAAGU	–	–	–	–	apparent Kd [7]: 54.9 nM; apparent Kd [8]: 73.2 nM
GUGGACAUGAGGAUCACCCAUGUAAGUCGGCGAGGACCGGUACGGCCGCCACUCGUGUUCUGUCUCAGCUCAAACGUAGCCGGAA	–	–	–	–	apparent Kd [5]: 36.3 nM; apparent Kd [6]: 17.9 nM
GGAAAAUAUAGGGAUACCAGAUAUGGCGUUGACAUGAGGAUCACCCAUGUCUUAGCAGUGAUCCCUUGGCAGCCCACACCAUCCG	–	–	–	–	apparent Kd [7]: 71.6 nM; apparent Kd [8]: 34 nM
UUCCUGAAAGGAUAUACCUGGCCCGUGAACUGGAUAAAAGCACAUGAGGAUCACCCAUGUAGAAGGUUCGAUUA	7.14	7.02	–	–	–
AGUGUAUACAAGAAGGAACAUGGACUAGGAUUGUUAGGAUAUUGCAUAAACAUGAGGAUCACCCAUGUGCGACACGCCCACAUC	–	–	35.4	21.7	–
GCUAUAUCGUAGCUAACAUGAGGAUCACCCAUGUGAAGGAAGAGAAGGUGCAUCUAACAGACCCGCAAGGAUAUCUAGAUAAAG	–	–	18.8	16.1	–
GGAGGCCUUAGGGAUACCAGCUAAGUUGAGUACAUGAGGAUCACCCAUGUGUUCCCAGAGAGCCCUUGGCAGCCCUCAUCCGUUC	–	–	–	–	apparent Kd [7]: 11.6 nM; apparent Kd [8]: 10.8 nM
UAAUUAACGUAGAAGGAAUCCCAUCCGUUGCAAUUAGGAUAUACGUUCCCUCGAACAUGAGGAUCACCCAUGUGGCAACCAUAU	14.7	13.8	–	–	–
GCCAGCAGUACAUGAGGAUCACCCAUGUCCCUUGUACUUUUAUAGGAUAUACGAGUGGCUACCAUGUAGAAGGAUAGAAUUGUC	932	606	–	–	–
UCAAGGUCAGGAUAUUUAUACAGUCGAUUACGAGGAUGUCGAAAGAAGGGACAUGAGGAUCACCCAUGUGGUAC	43	57.7	–	–	–
UUCUCAUCGUACAUGAGGAUCACCCAUGUCUCCCAUUUACCCUAGGAUAUGAAAGACCUUUACUCUCAGAAGGAGGAUGAUGCA	–	–	63.2	51.9	–
AUGGAACAUGAGGAUCACCCAUGUGAUGAUACCAGAUUAACGCUUAUCCCUUGGCAGCAUGUCCGCCCUCAACCUGUGGCGUAUU	–	–	–	–	apparent Kd [7]: 22.2 nM; apparent Kd [8]: 26.1 nM
CUGACGAGCUUUUUGUCAGGUUGUGUAGAUACCAGUUCUCUGGUGAACCCUUGGCAGCUAACAACAUGAGGAUCACCCAUGUGAU	–	–	–	–	apparent Kd [9]: 83.7 nM; apparent Kd [10]: 326 nM
AUACCAACGGUCAGGAUAUAGGUAACAAGGAAAGACUAGAAGGGACAUGAGGAUCACCCAUGUUUUAACAUGAU	7.28	6.89	–	–	–
UAAAUGUUUUAGAAGGGAUAAUGCGGCAUUGAAUCAGGAUAUAAAGCUAUAAACACAUGAGGAUCACCCAUGUCCCAGGUUAAA	–	–	477	143	–
UAAGGACUUAUAGGAUAUGCAAACAUGAGGAUCACCCAUGUGAACCACGAAAUGACGCAGAAUAAGCAGAAGGAUAGUACGUAC	–	–	32.7	25.5	–
